Assays:
Type in all cases: toxicity, cell-based
HEK-293T = assay: Incucyte cell viability with HEK293T; settings: human, 10 µM, compound concentration 10 uM; note: filed as whole numbers so only -1 and 0 and 1 occur
U2OS = assay: Incucyte cell viability with U2OS; settings: human, 10 µM, compound concentration 10 uM; note: filed as whole numbers so only -1 and 0 and 1 occur
Fibroblast = assay: Multiplex assay against human fibroblast
Outline: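 Per cents of healthy-nucleus cells form the tubulin, mitochondrial-mass and membrane-permeability phenotype values. Live cells were stained at seeding with Hoechst33342, BioTracker Green Microtubule Cytoskeleton Dye, MitoTracker Red and Annexin V Alexa Fluor 680. After compound addition they were imaged on a CQ1 microscope at 37°C and 5% CO2, and CellPathfinder machine-learning gating split them into Hoechst high-intensity objects or normal cells, normal cells into healthy, pyknosed or fragmented nuclei, and pyknosed cells into mitotic or apoptotic.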

[1] = 0 h, replicate number 2, timepoint 0 hours
[2] = 6 h, replicate number 1, timepoint 6 hours
[3] = 12 h, replicate number 1, timepoint 12 hours
[4] = 18 h, replicate number 1, timepoint 18 hours
[5] = 24 h, replicate number 1, timepoint 24 hours
[6] = 12 h, 1 µM, compound concentration 1 uM, replicate 1
[7] = 12 h, 1 µM, compound concentration 1 uM, replicate 2
[8] = 12 h, 10 µM, compound concentration 10 uM, replicate 1
[9] = 12 h, 10 µM, compound concentration 10 uM, replicate 2
[10] = 24 h, 1 µM, compound concentration 1 uM, replicate 1
[11] = 24 h, 1 µM, compound concentration 1 uM, replicate 2
[12] = 24 h, 10 µM, compound concentration 10 uM, replicate 1
[13] = 24 h, 10 µM, compound concentration 10 uM, replicate 2
[14] = 48 h, 1 µM, compound concentration 1 uM, replicate 1
[15] = 48 h, 1 µM, compound concentration 1 uM, replicate 2
[16] = 48 h, 10 µM, compound concentration 10 uM, replicate 1
[17] = 48 h, 10 µM, compound concentration 10 uM, replicate 2

In the case of `COc1cc2c(NC3CCN(C(C)C)CC3)nc(N3CCC(F)(F)CC3)nc2cc1OCCCN1CCCC1`, the “Growth Rate” value (HEK-293T; [1]) is reported as 1, the “Growth Rate” value (HEK-293T; [2]) is reported as 0 and the “Growth Rate” value (HEK-293T; [3]) is reported as 0. The “Growth Rate” value (HEK-293T; [4]) was 0, the “Growth Rate” value (HEK-293T; [5]) was 0 and the “Growth Rate” value (U2OS; 0 h, replicate number 1, timepoint 0 hours) was 1. For the same compound, the “Growth Rate” value (U2OS; [1]) was 0, the “Growth Rate” value (U2OS; [2]) was 1 and the “Growth Rate” value (U2OS; [3]) was 1. The “Growth Rate” value (U2OS; [4]) was 1, the “Growth Rate” value (U2OS; [5]) was 1 and the “Population Apoptotic (%)” value (Fibroblast; [6]) was 70%. The “Population Fragmented Nuclei (%)” value (Fibroblast; [6]) was 30%, the “Population Healthy Nuclei (%)” value (Fibroblast; [6]) was 48% and the “Population Hoechst High Intensity Objects (%)” value (Fibroblast; [6]) was 11%. The “Population Membrane Permeable-Phenotype (%)” value (Fibroblast; [6]) was 16%, the “Population Mitochondria Different-Phenotype (%)” value (Fibroblast; [6]) was 11% and the “Population Mitotic Cells (%)” value (Fibroblast; [6]) was 29%. The “Population Normal (%)” value (Fibroblast; [6]) was 88%, the “Population Pyknosed Nuclei (%)” value (Fibroblast; [6]) was 21% and the “Population Tubulin-Different-Phenotype (%)” value (Fibroblast; [6]) was 38%. For the same compound, the “Total Cell Count” value (Fibroblast; [6]) was 127, the “Population Apoptotic (%)” value (Fibroblast; [7]) was 30% and the “Population Fragmented Nuclei (%)” value (Fibroblast; [7]) was 20%. For the same compound, the “Population Healthy Nuclei (%)” value (Fibroblast; [7]) was 67%, the “Population Hoechst High Intensity Objects (%)” value (Fibroblast; [7]) was 5% and the “Population Membrane Permeable-Phenotype (%)” value (Fibroblast; [7]) was 3%. For the same compound, the “Population Mitochondria Different-Phenotype (%)” value (Fibroblast; [7]) was 22%, the “Population Mitotic Cells (%)” value (Fibroblast; [7]) was 70% and the “Population Normal (%)” value (Fibroblast; [7]) was 94%. For the same compound, the “Population Pyknosed Nuclei (%)” value (Fibroblast; [7]) was 11%, the “Population Tubulin-Different-Phenotype (%)” value (Fibroblast; [7]) was 19% and the “Total Cell Count” value (Fibroblast; [7]) was 105. The “Population Apoptotic (%)” value (Fibroblast; [8]) was 61%, the “Population Fragmented Nuclei (%)” value (Fibroblast; [8]) was 16% and the “Population Healthy Nuclei (%)” value (Fibroblast; [8]) was 47%. The “Population Hoechst High Intensity Objects (%)” value (Fibroblast; [8]) was 33%, the “Population Membrane Permeable-Phenotype (%)” value (Fibroblast; [8]) was 10% and the “Population Mitochondria Different-Phenotype (%)” value (Fibroblast; [8]) was 13%. For the same compound, the “Population Mitotic Cells (%)” value (Fibroblast; [8]) was 38%, the “Population Normal (%)” value (Fibroblast; [8]) was 66% and the “Population Pyknosed Nuclei (%)” value (Fibroblast; [8]) was 35%. For the same compound, the “Population Tubulin-Different-Phenotype (%)” value (Fibroblast; [8]) was 35%, the “Total Cell Count” value (Fibroblast; [8]) was 239 and the “Population Apoptotic (%)” value (Fibroblast; [9]) was 66%. For the same compound, the “Population Fragmented Nuclei (%)” value (Fibroblast; [9]) was 11%, the “Population Healthy Nuclei (%)” value (Fibroblast; [9]) was 76% and the “Population Hoechst High Intensity Objects (%)” value (Fibroblast; [9]) was 8%. For the same compound, the “Population Membrane Permeable-Phenotype (%)” value (Fibroblast; [9]) was 66%, the “Population Mitochondria Different-Phenotype (%)” value (Fibroblast; [9]) was 97% and the “Population Mitotic Cells (%)” value (Fibroblast; [9]) was 33%. The “Population Normal (%)” value (Fibroblast; [9]) was 91%, the “Population Pyknosed Nuclei (%)” value (Fibroblast; [9]) was 11% and the “Population Tubulin-Different-Phenotype (%)” value (Fibroblast; [9]) was 97%. For the same compound, the “Total Cell Count” value (Fibroblast; [9]) was 89, the “Population Apoptotic (%)” value (Fibroblast; [10]) was 65% and the “Population Fragmented Nuclei (%)” value (Fibroblast; [10]) was 35%. The “Population Healthy Nuclei (%)” value (Fibroblast; [10]) was 47%, the “Population Hoechst High Intensity Objects (%)” value (Fibroblast; [10]) was 20% and the “Population Membrane Permeable-Phenotype (%)” value (Fibroblast; [10]) was 15%. For the same compound, the “Population Mitochondria Different-Phenotype (%)” value (Fibroblast; [10]) was 4%, the “Population Mitotic Cells (%)” value (Fibroblast; [10]) was 34% and the “Population Normal (%)” value (Fibroblast; [10]) was 79%. For the same compound, the “Population Pyknosed Nuclei (%)” value (Fibroblast; [10]) was 17%, the “Population Tubulin-Different-Phenotype (%)” value (Fibroblast; [10]) was 34% and the “Total Cell Count” value (Fibroblast; [10]) was 167. For the same compound, the “Population Apoptotic (%)” value (Fibroblast; [11]) was 29%, the “Population Fragmented Nuclei (%)” value (Fibroblast; [11]) was 14% and the “Population Healthy Nuclei (%)” value (Fibroblast; [11]) was 68%. The “Population Hoechst High Intensity Objects (%)” value (Fibroblast; [11]) was 8%, the “Population Membrane Permeable-Phenotype (%)” value (Fibroblast; [11]) was 2% and the “Population Mitochondria Different-Phenotype (%)” value (Fibroblast; [11]) was 7%. The “Population Mitotic Cells (%)” value (Fibroblast; [11]) was 70%, the “Population Normal (%)” value (Fibroblast; [11]) was 91% and the “Population Pyknosed Nuclei (%)” value (Fibroblast; [11]) was 16%. The “Population Tubulin-Different-Phenotype (%)” value (Fibroblast; [11]) was 12%, the “Total Cell Count” value (Fibroblast; [11]) was 113 and the “Population Apoptotic (%)” value (Fibroblast; [12]) was 63%. For the same compound, the “Population Fragmented Nuclei (%)” value (Fibroblast; [12]) was 22%, the “Population Healthy Nuclei (%)” value (Fibroblast; [12]) was 42% and the “Population Hoechst High Intensity Objects (%)” value (Fibroblast; [12]) was 37%. The “Population Membrane Permeable-Phenotype (%)” value (Fibroblast; [12]) was 4%, the “Population Mitochondria Different-Phenotype (%)” value (Fibroblast; [12]) was 9% and the “Population Mitotic Cells (%)” value (Fibroblast; [12]) was 36%. The “Population Normal (%)” value (Fibroblast; [12]) was 62%, the “Population Pyknosed Nuclei (%)” value (Fibroblast; [12]) was 35% and the “Population Tubulin-Different-Phenotype (%)” value (Fibroblast; [12]) was 43%. The “Total Cell Count” value (Fibroblast; [12]) was 271, the “Population Apoptotic (%)” value (Fibroblast; [13]) was 90% and the “Population Fragmented Nuclei (%)” value (Fibroblast; [13]) was 18%. The “Population Healthy Nuclei (%)” value (Fibroblast; [13]) was 59%, the “Population Hoechst High Intensity Objects (%)” value (Fibroblast; [13]) was 7% and the “Population Membrane Permeable-Phenotype (%)” value (Fibroblast; [13]) was 82%. The “Population Mitochondria Different-Phenotype (%)” value (Fibroblast; [13]) was 100%, the “Population Mitotic Cells (%)” value (Fibroblast; [13]) was 9% and the “Population Normal (%)” value (Fibroblast; [13]) was 92%. For the same compound, the “Population Pyknosed Nuclei (%)” value (Fibroblast; [13]) was 22%, the “Population Tubulin-Different-Phenotype (%)” value (Fibroblast; [13]) was 96% and the “Total Cell Count” value (Fibroblast; [13]) was 112. For the same compound, the “Population Apoptotic (%)” value (Fibroblast; [14]) was 52%, the “Population Fragmented Nuclei (%)” value (Fibroblast; [14]) was 44% and the “Population Healthy Nuclei (%)” value (Fibroblast; [14]) was 43%. For the same compound, the “Population Hoechst High Intensity Objects (%)” value (Fibroblast; [14]) was 26%, the “Population Membrane Permeable-Phenotype (%)” value (Fibroblast; [14]) was 12% and the “Population Mitochondria Different-Phenotype (%)” value (Fibroblast; [14]) was 2%. For the same compound, the “Population Mitotic Cells (%)” value (Fibroblast; [14]) was 47%, the “Population Normal (%)” value (Fibroblast; [14]) was 73% and the “Population Pyknosed Nuclei (%)” value (Fibroblast; [14]) was 12%. The “Population Tubulin-Different-Phenotype (%)” value (Fibroblast; [14]) was 29%, the “Total Cell Count” value (Fibroblast; [14]) was 231 and the “Population Apoptotic (%)” value (Fibroblast; [15]) was 69%. The “Population Fragmented Nuclei (%)” value (Fibroblast; [15]) was 47%, the “Population Healthy Nuclei (%)” value (Fibroblast; [15]) was 44% and the “Population Hoechst High Intensity Objects (%)” value (Fibroblast; [15]) was 34%. The “Population Membrane Permeable-Phenotype (%)” value (Fibroblast; [15]) was 6%, the “Population Mitochondria Different-Phenotype (%)” value (Fibroblast; [15]) was 0% and the “Population Mitotic Cells (%)” value (Fibroblast; [15]) was 30%. For the same compound, the “Population Normal (%)” value (Fibroblast; [15]) was 65%, the “Population Pyknosed Nuclei (%)” value (Fibroblast; [15]) was 7% and the “Population Tubulin-Different-Phenotype (%)” value (Fibroblast; [15]) was 20%. For the same compound, the “Total Cell Count” value (Fibroblast; [15]) was 249, the “Population Apoptotic (%)” value (Fibroblast; [16]) was 37% and the “Population Fragmented Nuclei (%)” value (Fibroblast; [16]) was 19%. For the same compound, the “Population Healthy Nuclei (%)” value (Fibroblast; [16]) was 45%, the “Population Hoechst High Intensity Objects (%)” value (Fibroblast; [16]) was 41% and the “Population Membrane Permeable-Phenotype (%)” value (Fibroblast; [16]) was 6%. For the same compound, the “Population Mitochondria Different-Phenotype (%)” value (Fibroblast; [16]) was 5%, the “Population Mitotic Cells (%)” value (Fibroblast; [16]) was 62% and the “Population Normal (%)” value (Fibroblast; [16]) was 58%. The “Population Pyknosed Nuclei (%)” value (Fibroblast; [16]) was 35%, the “Population Tubulin-Different-Phenotype (%)” value (Fibroblast; [16]) was 32% and the “Total Cell Count” value (Fibroblast; [16]) was 362. The “Population Apoptotic (%)” value (Fibroblast; [17]) was 23%, the “Population Fragmented Nuclei (%)” value (Fibroblast; [17]) was 22% and the “Population Hoechst High Intensity Objects (%)” value (Fibroblast; [17]) was 47%. The “Population Membrane Permeable-Phenotype (%)” value (Fibroblast; [17]) was 4%, the “Population Mitochondria Different-Phenotype (%)” value (Fibroblast; [17]) was 0% and the “Population Mitotic Cells (%)” value (Fibroblast; [17]) was 76%. For the same compound, the “Population Normal (%)” value (Fibroblast; [17]) was 52%, the “Population Pyknosed Nuclei (%)” value (Fibroblast; [17]) was 32% and the “Population Tubulin-Different-Phenotype (%)” value (Fibroblast; [17]) was 34%. The “Total Cell Count” value (Fibroblast; [17]) was 426.

Source: ChEMBL document CHEMBL4689842, “EUbOPEN Chemogenomics Library wave 1” (2021)
